Active and inactive are the calls of the source. The calls are words filed in the database; no cut-off is given here.
Columns and labels:
[1] = molecular target: DNA topoisomerase 2-alpha (Homo sapiens) (UniProt P11388); experiment: Stimulation of human recombinant topoisomerase 2alpha-mediated SV40 DNA cleavage at 10 uM after 45 mins by PAGE
In short: (§1)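 Cleavage assay with recombinant human DNA topoisomerase IIα, using SV40 DNA as substrate, to test for stimulation of DNA cleavage (poison activity).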

[2] = molecular target: DNA topoisomerase 2-alpha (Homo sapiens) (UniProt P11388); experiment: Stimulation of human recombinant topoisomerase 2alpha-mediated SV40 DNA cleavage at 50 uM after 45 mins by PAGE; in short: as §1
CCRF-CEM [3] = experiment: Cytotoxicity against human CCRF-CEM cells after 72 hrs by MTT assay; type: functional, cell-based
In short: (§2)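 MTT growth-inhibition assay on SKBR-3 breast cancer and CEM leukemia cells, 72 h exposure over 0.1–10 μM. IC50 is the concentration giving 50% growth inhibition, derived by linear regression and reported as a mean of six experiments. Single-concentration entries are taken at 10 μM, the top of the range.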

SK-BR-3 [4] = experiment: Cytotoxicity against human SKBR3 cells after 72 hrs by MTT assay; type: functional, cell-based; details: SK-BR-3, 72 h; in short: as §2
CCRF-CEM [5] = experiment: Cytotoxicity against human CCRF-CEM cells at 10 uM after 72 hrs by MTT assay; type: functional, cell-based; in short: as §2
SK-BR-3 [6] = experiment: Cytotoxicity against human SKBR3 cells at 10 uM after 72 hrs by MTT assay; type: functional, cell-based; in short: as §2
HL-60 [7] = experiment: Induction of apoptosis in human HL60 cells assessed as caspase 3 activation at 5 uM after 4 hrs by DEVDase activity assay; type: functional, cell-based
In short: (§3)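 HL60 cells exposed to 5 μM for 4 or 24 h. DEVDase (effector caspase 3/7) activity measured on the DEVD peptide substrate.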

HL-60 [8] = experiment: Cytotoxicity against human HL60 cells after 24 hrs by dye exclusion assay; details: HL-60, 24 h
SH-SY5Y [9] = experiment: Cytotoxicity against human SH-SY5Y at 1 to 5 uM after 72 hrs by trypan blue exclusion assay; type: functional, cell-based
In short: (§4)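 SH-SY5Y neuroblastoma cells incubated with compounds at 1 to 5 μM for the indicated times up to 72 h. Viable cells counted by dye exclusion.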

SH-SY5Y [10] = experiment: Cytotoxicity against human SH-SY5Y assessed as decrease in ERK2 protein level at 5 uM after 20 hrs by Western blotting; type: functional, cell-based
In short: (§5)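 SH-SY5Y cells treated 20 h with 5 μM, then harvested. Protein content and phosphorylation status in cell extracts read by Western blotting at 50 μg protein per lane.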

SH-SY5Y [11] = experiment: Cytotoxicity against human SH-SY5Y assessed as cell viability at 5 uM after 20 hrs by trypan blue exclusion assay; type: functional; details: read-out: Activity
In short: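 SH-SY5Y cells exposed to 5 μM for 20 h. Viable cell fraction assessed by dye exclusion.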

SH-SY5Y [12] = experiment: Cytotoxicity against human SH-SY5Y assessed as decrease in ERK1 protein level at 5 uM after 20 hrs by Western blotting; type: functional, cell-based; in short: as §5
SH-SY5Y [13] = experiment: Cytotoxicity against human SH-SY5Y assessed as decrease in ERK2 phosphorylation at 5 uM after 20 hrs by Western blotting; type: functional, cell-based; in short: as §5
HL-60 [14] = experiment: Induction of apoptosis in human HL60 cells assessed as caspase 3 activation at 5 uM after 24 hrs by DEVDase activity assay; type: functional, cell-based; in short: as §3
HL-60 [15] = experiment: Induction of apoptosis in human HL60 cells assessed as decrease in procaspase 3 level at 5 uM after 4 hrs by Western blotting; type: functional, cell-based
In short: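 HL60 cells incubated 4 h with 5 μM. Extracted proteins analysed by Western blot for the 32 kDa procaspase 3 precursor and its active proteolytic fragment.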

Calf thymus DNA = experiment: Displacement of ethidium bromide from calf thymus DNA by fluorescence assay; type: nucleic-acid assay, Bos taurus; details: for Kapp: Bos taurus
In short: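 Fluorometric intercalator displacement. EC50 is the drug concentration that cuts DNA-bound ethidium fluorescence by 50%, given as the mean of three determinations ± SEM. Apparent binding constant is calculated taking the ethidium binding constant as 10^7 M-1.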

Jurkat = experiment: Induction of apoptosis in human Jurkat T cells assessed as caspase 3 activation at 5 uM after 24 hrs by DEVDase activity assay; type: functional, cell-based
In short: (§6)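 SH-SY5Y neuroblastoma, H9c2 heart and Jurkat T cells treated 24 h with 5 μM. Caspase (DEVDase) activation measured, reported as mean ± SEM of triplicates.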

HL-60 [16] = experiment: Induction of apoptosis in human HL60 cells assessed as caspase 3 activation after 4 hrs by DEVDase activity assay; type: functional, cell-based
In short: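 HL60 cells treated 4 h at the indicated doses, then collected. Caspase (DEVDase) activity determined.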

H9c2 = experiment: Induction of apoptosis in rat H9c2 cells assessed as caspase 3 activation at 5 uM after 24 hrs by DEVDase activity assay; type: cell-based; details: h9c2, 24 h; in short: as §6
SH-SY5Y [17] = experiment: Cytotoxicity against human SH-SY5Y assessed as decrease in ERK1 phosphorylation at 5 uM after 20 hrs by Western blotting; type: functional, cell-based; in short: as §5
SH-SY5Y [18] = experiment: Cytotoxicity against human SH-SY5Y assessed as p53 protein accumulation at 1 uM after 20 hrs by Western blotting; type: functional, cell-based
In short: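 SH-SY5Y extracts prepared after 20 h incubation at the indicated concentrations. p53 content measured by Western blot, 50 μg protein loaded per point.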

SH-SY5Y [19] = experiment: Cytotoxicity against human SH-SY5Y assessed as cell survival at 1 uM after 72 hrs by trypan blue exclusion assay; type: functional; details: read-out: Survival
In short: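 SH-SY5Y neuroblastoma cells incubated with compound at 1 to 5 μM for the indicated times, including 24 h and 72 h. Viable cells were then counted by dye exclusion and expressed as cell survival.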

SH-SY5Y [20] = experiment: Induction of apoptosis in human SH-SY5Y cells assessed as caspase 3 activation at 5 uM after 24 hrs by DEVDase activity assay; type: functional, cell-based; in short: as §6
SH-SY5Y [21] = experiment: Cytotoxicity against human SH-SY5Y after 72 hrs by trypan blue exclusion assay; type: functional, cell-based; in short: as §4
SH-SY5Y [22] = experiment: Cytotoxicity against human SH-SY5Y at 1 uM after 24 hrs by trypan blue exclusion assay; type: functional, cell-based
In short: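 SH-SY5Y cells given 1 μM. Viability at 24 h scored by dye exclusion.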

SH-SY5Y [23] = experiment: Cytotoxicity against human SH-SY5Y assessed as p53 protein accumulation at 5 uM after 20 hrs by Western blotting; type: functional, cell-based; in short: as §5

DNA topoisomerase 2-alpha (Homo sapiens), sequence (P11388 whole entry): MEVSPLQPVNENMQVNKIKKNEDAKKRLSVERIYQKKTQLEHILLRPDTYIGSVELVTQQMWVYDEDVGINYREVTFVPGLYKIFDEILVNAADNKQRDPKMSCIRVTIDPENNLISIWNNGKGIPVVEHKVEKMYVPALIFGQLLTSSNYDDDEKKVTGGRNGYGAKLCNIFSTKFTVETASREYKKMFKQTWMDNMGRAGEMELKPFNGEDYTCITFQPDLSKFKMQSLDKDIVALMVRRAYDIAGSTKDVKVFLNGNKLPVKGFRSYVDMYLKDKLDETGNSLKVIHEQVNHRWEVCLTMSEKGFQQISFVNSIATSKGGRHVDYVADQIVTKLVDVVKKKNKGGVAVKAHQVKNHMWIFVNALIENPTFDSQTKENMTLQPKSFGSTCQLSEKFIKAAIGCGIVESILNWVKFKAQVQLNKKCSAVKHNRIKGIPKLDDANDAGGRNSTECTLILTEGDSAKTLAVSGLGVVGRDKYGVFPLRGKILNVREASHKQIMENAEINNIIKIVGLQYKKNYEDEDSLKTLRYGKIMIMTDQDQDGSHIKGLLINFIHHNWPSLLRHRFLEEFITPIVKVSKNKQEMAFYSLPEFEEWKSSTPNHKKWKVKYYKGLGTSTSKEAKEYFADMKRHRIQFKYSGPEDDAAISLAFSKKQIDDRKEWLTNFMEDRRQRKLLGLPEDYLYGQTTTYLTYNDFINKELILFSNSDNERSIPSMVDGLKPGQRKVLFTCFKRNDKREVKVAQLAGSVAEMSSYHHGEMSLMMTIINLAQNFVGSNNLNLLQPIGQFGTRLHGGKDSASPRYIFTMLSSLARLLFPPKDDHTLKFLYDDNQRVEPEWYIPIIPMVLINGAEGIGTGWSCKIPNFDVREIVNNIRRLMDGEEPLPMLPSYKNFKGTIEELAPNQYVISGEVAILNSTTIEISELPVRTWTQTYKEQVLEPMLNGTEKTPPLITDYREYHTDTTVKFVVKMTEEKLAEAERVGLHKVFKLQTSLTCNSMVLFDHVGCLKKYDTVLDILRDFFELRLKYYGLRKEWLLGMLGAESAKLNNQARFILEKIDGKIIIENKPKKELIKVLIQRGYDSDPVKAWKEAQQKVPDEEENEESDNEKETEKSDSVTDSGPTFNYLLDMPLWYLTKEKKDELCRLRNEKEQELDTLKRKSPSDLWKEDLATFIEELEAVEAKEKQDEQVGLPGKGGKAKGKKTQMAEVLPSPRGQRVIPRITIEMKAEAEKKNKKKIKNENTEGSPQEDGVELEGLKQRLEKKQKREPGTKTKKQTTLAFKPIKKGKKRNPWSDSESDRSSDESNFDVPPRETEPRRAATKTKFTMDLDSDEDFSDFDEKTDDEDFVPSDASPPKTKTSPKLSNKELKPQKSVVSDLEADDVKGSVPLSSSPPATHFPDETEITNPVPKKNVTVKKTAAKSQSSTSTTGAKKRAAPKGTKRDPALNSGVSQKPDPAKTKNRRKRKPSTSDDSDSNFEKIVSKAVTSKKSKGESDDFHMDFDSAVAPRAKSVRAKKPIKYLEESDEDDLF

## COc1ccccc1CNCCCCCCCCCN1C(=O)c2cccc3cccc(c23)C1=O
[1]
  Activity: inactive
[2]
  Activity: inactive
CCRF-CEM [3]
  IC50: 1300 nM
SK-BR-3 [4]
  IC50: 500 nM

## COc1ccccc1CNCCCCCCCCN1C(=O)c2cccc3cccc(c23)C1=O
CCRF-CEM [3]
  IC50: 1200 nM
SK-BR-3 [4]
  IC50: 1400 nM

## COc1ccccc1CNCCN1C(=O)c2cccc3cccc(c23)C1=O
[1]
  Activity: inactive
CCRF-CEM [5]
  Activity: inactive
[2]
  Activity: inactive
SK-BR-3 [4]
  IC50: 2000 nM

## COc1ccccc1CNCCCCCN1C(=O)c2ccc3c4c(ccc(c24)C1=O)C(=O)N(CCCCCNCc1ccccc1OC)C3=O
CCRF-CEM [3]
  IC50: 1100 nM
SK-BR-3 [4]
  IC50: 1100 nM

## COc1ccccc1CNCCCCCCCCCCN1C(=O)c2cccc3cccc(c23)C1=O
CCRF-CEM [3]
  IC50: 8000 nM
SK-BR-3 [4]
  IC50: 2000 nM

## COc1ccccc1CNCCCCN1C(=O)c2cccc3cccc(c23)C1=O
CCRF-CEM [3]
  IC50: 3200 nM
SK-BR-3 [4]
  IC50: 1700 nM

## COc1ccccc1CNCCCCCCCCCCN1C(=O)c2ccc3c4c(ccc(c24)C1=O)C(=O)N(CCCCCCCCCCNCc1ccccc1OC)C3=O
CCRF-CEM [3]
  IC50: 700 nM
SK-BR-3 [4]
  IC50: 200 nM

## COc1ccccc1CNCCCCCCCN1C(=O)c2ccc3c4c(ccc(c24)C1=O)C(=O)N(CCCCCCCNCc1ccccc1OC)C3=O
CCRF-CEM [3]
  IC50: 2500 nM
SK-BR-3 [4]
  IC50: 1700 nM

## COc1ccccc1CNCCCCCCCCN1C(=O)c2ccc3c4c(ccc(c24)C1=O)C(=O)N(CCCCCCCCNCc1ccccc1OC)C3=O
CCRF-CEM [3]
  IC50: 1600 nM
SK-BR-3 [4]
  IC50: 1000 nM

## COc1ccccc1CNCCCCCCN1C(=O)c2cccc3cccc(c23)C1=O
SK-BR-3 [6]
  Activity: inactive
CCRF-CEM [5]
  Activity: inactive

## COc1ccccc1CNCCCCN1C(=O)c2ccc3c4c(ccc(c24)C1=O)C(=O)N(CCCCNCc1ccccc1OC)C3=O
CCRF-CEM [3]
  IC50: 800 nM
SK-BR-3 [4]
  IC50: 700 nM

## COc1ccccc1CNCCN1C(=O)c2ccc3c4c(ccc(c24)C1=O)C(=O)N(CCNCc1ccccc1OC)C3=O
HL-60 [7]
  Activity: Active
HL-60 [8]
  IC50: 900 nM
SH-SY5Y [9]
  Activity: Active
SH-SY5Y [10]
  Activity: Active
SH-SY5Y [11]
  viability at 5 µM: 70%
SH-SY5Y [12]
  Activity: Active
SH-SY5Y [13]
  Activity: Active
HL-60 [14]
  Activity: Active
HL-60 [15]
  Activity: Active
[1]
  Activity: inactive
Calf thymus DNA
  EC50: 93 nM
  Kapp: 2.72 ×10⁸ /M
Jurkat
  Activity: Active
HL-60 [16]
  Activity: Dose-dependent effect
[2]
  Activity: inactive
CCRF-CEM [3]
  IC50: 1300 nM
H9c2
  Activity: Active
SH-SY5Y [17]
  Activity: Active
SH-SY5Y [18]
  Activity: Active
SH-SY5Y [19]
  viability at 1 µM: 60%
SH-SY5Y [20]
  Activity: Active
SH-SY5Y [21]
  IC50: 1400 nM
SK-BR-3 [4]
  IC50: 700 nM

## COc1ccccc1CNCCCN1C(=O)c2ccc3c4c(ccc(c24)C1=O)C(=O)N(CCCNCc1ccccc1OC)C3=O
HL-60 [7]
  Activity: Active
HL-60 [8]
  IC50: 1200 nM
SH-SY5Y [9]
  Activity: Active
SH-SY5Y [10]
  Activity: Active
SH-SY5Y [11]
  viability at 5 µM: 70%
SH-SY5Y [12]
  Activity: Active
SH-SY5Y [13]
  Activity: Active
HL-60 [14]
  Activity: Active
HL-60 [15]
  Activity: Active
[1]
  Activity: inactive
Calf thymus DNA
  EC50: 122 nM
  Kapp: 2.07 ×10⁸ /M
HL-60 [16]
  Activity: Dose-dependent effect
[2]
  Activity: inactive
CCRF-CEM [3]
  IC50: 400 nM
SH-SY5Y [17]
  Activity: Active
SH-SY5Y [22]
  Activity: inactive
SH-SY5Y [21]
  IC50: 1400 nM
SK-BR-3 [4]
  IC50: 200 nM

## COc1ccccc1CNCCCN1C(=O)c2cccc3cccc(c23)C1=O
SK-BR-3 [6]
  Activity: inactive
CCRF-CEM [5]
  Activity: inactive

## COc1ccccc1CNCCCCCCCN1C(=O)c2cccc3cccc(c23)C1=O
SK-BR-3 [6]
  Activity: inactive
CCRF-CEM [5]
  Activity: inactive

## COc1ccccc1CNCCCCCCN1C(=O)c2ccc3c4c(ccc(c24)C1=O)C(=O)N(CCCCCCNCc1ccccc1OC)C3=O
CCRF-CEM [3]
  IC50: 2200 nM
SK-BR-3 [4]
  IC50: 1200 nM

## COc1ccccc1CNCCCCCCCCCN1C(=O)c2ccc3c4c(ccc(c24)C1=O)C(=O)N(CCCCCCCCCNCc1ccccc1OC)C3=O
CCRF-CEM [3]
  IC50: 1400 nM
SK-BR-3 [4]
  IC50: 400 nM

## CN(C)CCN1C(=O)c2cccc3cc([N+](=O)[O-])cc(c23)C1=O [MITONAFIDE]
HL-60 [7]
  Activity: Active
HL-60 [8]
  IC50: 1600 nM
SH-SY5Y [10]
  Activity: Active
SH-SY5Y [11]
  viability at 5 µM: 70%
SH-SY5Y [12]
  Activity: Active
SH-SY5Y [13]
  Activity: inactive
HL-60 [14]
  Activity: Active
Calf thymus DNA
  EC50: 11500 nM
  Kapp: 2.2 ×10⁶ /M
SH-SY5Y [17]
  Activity: inactive
SH-SY5Y [23]
  Activity: Active

## COc1ccccc1CNCCCCCN1C(=O)c2cccc3cccc(c23)C1=O
SK-BR-3 [6]
  Activity: inactive
CCRF-CEM [5]
  Activity: inactive

Source: ChEMBL document CHEMBL1154737, “Design, synthesis, and biological evaluation of substituted naphthalene imides and diimides as anticancer agent” (J Med Chem, 2009)
